Measurements taken from ChEMBL document CHEMBL1641490, “Dicationic phenyl-2,2'-bichalcophenes and analogues as antiprotozoal agents” (Bioorg Med Chem, 2011).
The source made the active and inactive calls. No cut-off for these calls is given here.

How the values were obtained:
[1] = test system: Trypanosoma brucei rhodesiense; assay: Antitrypanosomal activity against Trypanosoma brucei rhodesiense STIB900 after 70 hrs by alamar blue assay; format: functional, organism-based; conditions: STIB900, 70 h
Outline: (§1)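 Parasites were Trypanosoma brucei rhodesiense STIB900 and Plasmodium falciparum K1. Values are averages of duplicate determinations.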

L6 = assay: Cytotoxicity against rat L6 cells by alamar blue assay; format: cell-based
[2] = Selectivity index, ratio of IC50 for rat L6 cells to IC50 for Trypanosoma brucei rhodesiense STIB900; format: toxicity, cell-based; conditions: L6 cells versus Trypanosoma brucei rhodesiense STIB900, read-out: Ratio IC50
Outline: (§2)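 Ratio of IC50 in cultured L6 rat myoblasts (Alamar Blue read-out) to IC50 against P. falciparum K1 or T. b. rhodesiense STIB900. Parasite values are the average of duplicate determinations.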

Plasmodium falciparum = assay: Antiplasmodial activity against Plasmodium falciparum K1 infected in human RBC after 48 hrs by [3H]-hypoxanthine incorporation assay; format: functional, organism-based; outline: as §1
[3] = Selectivity index, ratio of IC50 for rat L6 cells to IC50 for Plasmodium falciparum K1; format: toxicity, cell-based; conditions: L6 cells versus Plasmodium falciparum K1, read-out: Ratio IC50; outline: as §2
[4] = test system: Trypanosoma brucei rhodesiense; assay: Antitrypanosomal activity against Trypanosoma brucei rhodesiense STIB900 infected in NMRI mouse assessed as parasitemia free host at 5 mg/kg, ip administered 2 days after post infection for 4 consecutive days measured up to 60 days; format: functional, organism-based; set-up: dose 5 mg/kg
[5] = test system: Trypanosoma brucei rhodesiense; assay: Antitrypanosomal activity against Trypanosoma brucei rhodesiense STIB900 infected in NMRI mouse assessed as effect on survival days at 5 mg/kg, ip […] measured up to 60 days; format: functional; conditions: route intraperitoneal
[6] = test system: Trypanosoma brucei rhodesiense; assay: Antitrypanosomal activity against Trypanosoma brucei rhodesiense STIB900 infected in NMRI mouse assessed as effect on survival days at 20 mg/kg, ip administered 2 days after post infection for 4 consecutive days measured up to 60 days; format: functional; conditions: route intraperitoneal

SMILES | IC50 [1] | IC50 (L6) | selectivity ratio [2] | IC50 (Plasmodium falciparum) | selectivity ratio [3] | Activity [4] | Survival [5] | ΔTm (Nucleic Acid) | Survival [6]
Cl.N=C(N)c1ccc(-c2ccc(-c3ccc(C(=N)N)s3)o2)cc1 | 6 nM | 10900 nM | 1820 | 17.4 nM | 626 | inactive | 16.75 days | 14.1 °C | 
Cl.N=C(N)c1ccc(-c2ccc(-c3ccc(C(=N)N)s3)s2)cc1 | 2 nM | 6000 nM | 3000 | 10.4 nM | 576 | inactive | 25.25 days | 18.1 °C | 
Cl.N=C(N)c1ccc(-c2ccc(-c3ccc(C(=N)N)o3)o2)cn1 | 6 nM | 38500 nM | 6420 | 1 nM | 38500 | inactive | 41.75 days | 5.5 °C | 
N=C(N)c1ccc(OCCCCCOc2ccc(C(=N)N)cc2)cc1 [PENTAMIDINE] |  | 6000 nM |  | 6.4 nM |  |  | >45 days |  | 
Cl.N=C(N)c1ccc(-c2ccc(-c3ccc(C(=N)N)o3)s2)cc1 | 2 nM | 29300 nM | 14900 | 0.9 nM | 32600 |  | >46.5 days | 13.1 °C | 
Cl.N=C(N)c1ccc(-c2ccc(-c3ccc(C(=N)N)s3)s2)cn1 | 4 nM | 4000 nM | 1000 | 2.3 nM | 1740 |  | 49 days | 16.6 °C | 
N=C(N)c1ccc(-c2ccc(-c3ccc(C(=N)N)cc3)o2)cc1 [FURAMIDINE] |  |  |  |  |  | Active | >46 days |  | 
Cl.N=C(N)c1ccc(-c2ccc(-c3ccc(C(=N)N)o3)o2)cc1 | 12 nM | 37800 nM | 3150 | 41.5 nM | 910 |  |  | 8.5 °C | >45.5 days
Cl.N=C(N)c1ccc(C#Cc2ccc(-c3ccc(C(=N)N)o3)o2)cc1 | 42 nM | 63000 nM | 1500 | 14.1 nM | 4470 | inactive | 15.25 days | 4 °C | 
